From ChEMBL document CHEMBL3351552, “Structure-activity profiles of novel 6-substituted pyrrolo[2,3-d]pyrimidine thienoyl antifolates with modified amino acids for cellular uptake by folate receptors α and β and the proton-coupled folate transporter” (J Med Chem, 2014)
The source made the active and inactive calls. The rule behind the calls is not given here.

Experiments:
[1] = molecular target: T1, Proton-coupled folate transporter (Homo sapiens) (UniProt Q96NT5); assay: Inhibition of PCFT (unknown origin) expressed in Chinese hamster R2/PCFT4 cells assessed as reduction in PCFT-mediated [3H]MTX transport at 1 uM at pH 5.5 and 37 degC incubated for 5 mins; format: cell-based
T1 sequence (whole entry): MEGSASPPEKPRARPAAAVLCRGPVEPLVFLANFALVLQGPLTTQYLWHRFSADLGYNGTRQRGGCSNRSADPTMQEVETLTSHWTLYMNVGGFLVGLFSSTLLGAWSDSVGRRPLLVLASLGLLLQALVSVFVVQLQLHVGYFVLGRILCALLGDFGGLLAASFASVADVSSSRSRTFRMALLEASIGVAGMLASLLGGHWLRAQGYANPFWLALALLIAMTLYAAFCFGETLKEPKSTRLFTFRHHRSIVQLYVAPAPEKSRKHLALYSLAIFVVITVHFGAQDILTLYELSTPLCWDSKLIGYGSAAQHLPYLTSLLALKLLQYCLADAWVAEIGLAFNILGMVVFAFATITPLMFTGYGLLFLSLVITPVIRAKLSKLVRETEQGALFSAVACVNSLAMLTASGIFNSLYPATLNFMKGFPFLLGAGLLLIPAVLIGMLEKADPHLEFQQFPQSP
In short: (§1)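 Uptake was quenched with ice-cold DPBS, cells washed and solubilized in 0.5 N NaOH. Radioactivity was expressed per mg protein and normalized to untreated controls. Mean ± SE of three experiments.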

[2] = molecular target: Folate receptor beta (Homo sapiens) (UniProt P14207); assay: Inhibition of [3H]folic acid binding to FRbeta (unknown origin) expressed in Chinese hamster D4 cells; format: cell-based
Folate receptor beta (Homo sapiens), sequence (P14207 17-230 limits assumed): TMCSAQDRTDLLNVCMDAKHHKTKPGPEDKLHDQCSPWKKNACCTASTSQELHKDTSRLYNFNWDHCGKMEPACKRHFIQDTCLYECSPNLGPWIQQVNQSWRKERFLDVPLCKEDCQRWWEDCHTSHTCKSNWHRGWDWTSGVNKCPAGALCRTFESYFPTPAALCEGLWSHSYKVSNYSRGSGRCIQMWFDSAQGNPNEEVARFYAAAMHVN
In short: (§2)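 RT16 (FRα) or D4 (FRβ) CHO cells (~5 × 10^6) were stripped of bound folate with pH 3.5 acetate/saline, then washed in ice-cold HEPES-buffered saline pH 7.4. Cells were incubated 15 min at 0 °C with 50 nM [3H]folic acid (0.5 Ci/mmol) plus 0–1000 nM unlabeled competitor. Cells were rinsed cold, NaOH-solubilized, and counts normalized to protein. […] Mean ± SE, n=3.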

KB [3] = assay: Cytotoxicity against human KB cells assessed as cell growth inhibition incubated up to 96 hrs in presence of 60 uM adenosine by Celltiter-blue cell viability assay; format: functional, cell-based
In short: (§3)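 KB cells grown in complete folate-free RPMI 1640 with 2 nM LCV over a range of drug concentrations, with added thymidine (10 μM), adenosine (60 μM) or AICA (320 μM) as protecting agents. After up to 96 h, density measured by CellTiter-Blue fluorescence and normalized to drug-free cells. Experiments run in triplicate.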

KB [4] = assay: Cytotoxicity against human KB cells assessed as cell growth inhibition incubated up to 96 hrs in presence of 320 uM AICA by Celltiter-blue cell viability assay; format: functional, cell-based; in short: as §3
[5] = molecular target: T1, Proton-coupled folate transporter (Homo sapiens); assay: Inhibition of PCFT (unknown origin) expressed in Chinese hamster R2/PCFT4 cells assessed as reduction in PCFT-mediated [3H]MTX transport at 10 uM at pH 5.5 and 37 degC incubated for 5 mins; format: cell-based; in short: as §1
[6] = molecular target: T1, Proton-coupled folate transporter (Homo sapiens); assay: Inhibition of PCFT (unknown origin) expressed in Chinese hamster R2/PCFT4 cells assessed as reduction in PCFT-mediated [3H]MTX transport at 10 uM at pH 6.8 and 37 degC incubated for 5 mins; format: cell-based; in short: as §1
KB [7] = assay: Cytotoxicity against human KB cells assessed as cell growth inhibition incubated up to 96 hrs in presence of 10 uM thymidine by Celltiter-blue cell viability assay; format: functional, cell-based; in short: as §3
[8] = molecular target: T1, Proton-coupled folate transporter (Homo sapiens); assay: Inhibition of PCFT (unknown origin) expressed in Chinese hamster R2/PCFT4 cells assessed as reduction in PCFT-mediated [3H]MTX transport at 1 uM at pH 6.8 and 37 degC incubated for 5 mins; format: cell-based; in short: as §1
KB [9] = assay: Cytotoxicity against human KB cells assessed as cell growth inhibition incubated up to 96 hrs in presence of 200 nM folic acid by Celltiter-blue cell viability assay; format: functional, cell-based
In short: (§4)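 Cells plated at ~2500–5000/well in folate-free RPMI with 10% dialyzed FBS, antibiotics, 2 nM LCV and 2 mM L-glutamine, exposed to a range of drug concentrations. RT16 were pre-cultured 3 days in folate-free RPMI. FR dependence was tested in parallel wells containing 200 nM folic acid. Incubation up to 96 h, CellTiter-Blue fluorescence read-out. IC50 taken versus untreated cells.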

[10] = molecular target: Folate receptor alpha (Homo sapiens) (UniProt P15328); assay: Inhibition of [3H]folic acid binding to FRalpha (unknown origin) expressed in Chinese hamster RT16 cells; format: cell-based; in short: as §2
Folate receptor alpha (Homo sapiens), sequence (P15328 25-234 limits assumed): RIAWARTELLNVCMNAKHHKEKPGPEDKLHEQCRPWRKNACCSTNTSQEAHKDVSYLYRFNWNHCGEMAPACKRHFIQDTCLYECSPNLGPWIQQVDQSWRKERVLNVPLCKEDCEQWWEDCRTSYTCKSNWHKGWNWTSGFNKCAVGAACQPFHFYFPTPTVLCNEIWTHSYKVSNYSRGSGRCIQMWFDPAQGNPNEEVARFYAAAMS

R2 [11] = assay: Cytotoxicity against Chinese hamster R2 cells expressing empty vector assessed as cell growth inhibition incubated up to 96 hrs by Celltiter-blue cell viability assay; format: cell-based, Cricetulus griseus; settings: R2, 96 h
KB [12] = assay: Cytotoxicity against human KB cells assessed as cell growth inhibition incubated up to 96 hrs by Celltiter-blue cell viability assay; format: functional, cell-based; in short: as §4
R2 [13] = assay: Cytotoxicity against Chinese hamster R2 cells assessed as cell growth inhibition incubated up to 96 hrs by Celltiter-blue cell viability assay; format: cell-based; settings: Cricetulus griseus, R2, 96 h
[14] = molecular target: T2, Proton-coupled folate transporter (Homo sapiens, UniProt Q96NT5); assay: Inhibition of PCFT (unknown origin) expressed in Chinese hamster R2/PCFT4 cells assessed as reduction in PCFT-mediated [3H]MTX transport at pH 5.5 and 37 degC incubated for 5 mins; format: cell-based
T2 sequence (Q96NT5 whole entry): T1 sequence (whole entry)

Row | SMILES | inhibition [1] [%] | inhibition [2] | inhibition [5] [%] | inhibition [6] [%] | inhibition [8] [%] | inhibition [10] | Ki [14] [nM] | growth inhibition (GI) (KB [3]) | growth inhibition (GI) (KB [4]) | growth inhibition (GI) (KB [7]) | IC50 (KB [9]) [nM] | IC50 (R2 [11]) [nM] | IC50 (KB [12]) [nM] | IC50 (R2 [13]) [nM]
1 | Nc1nc(=O)c2nc(CNc3ccc(C(=O)N[C@@H](CCC(=O)O)C(=O)O)cc3)cnc2[nH]1 | – | Active | – | – | – | Active | – | – | – | – | – | – | – | –
2 | Nc1nc2[nH]c(CCCc3ccc(C(=O)O)s3)cc2c(=O)[nH]1 | – | Active | – | – | – | Active | – | – | – | – | > 1000 | > 1000 | > 1000 | > 1000
3 | Nc1nc2[nH]c(CCCc3ccc(C(=O)N[C@@H](CC(=O)O)C(=O)O)s3)cc2c(=O)[nH]1 | – | Active | – | – | – | Active | – | – | – | – | > 1000 | > 1000 | > 1000 | > 1000
4 | CN(Cc1cnc2nc(N)nc(N)c2n1)c1ccc(C(=O)N[C@@H](CCC(=O)O)C(=O)O)cc1 [METHOTREXATE] | – | inactive | – | – | – | inactive | – | – | – | – | – | > 1000 | – | –

The next lines start with results.

Row | inhibition [1] [%] | inhibition [2] | inhibition [5] [%] | inhibition [6] [%] | inhibition [8] [%] | inhibition [10] | Ki [14] [nM] | SMILES | growth inhibition (GI) (KB [3]) | growth inhibition (GI) (KB [4]) | growth inhibition (GI) (KB [7]) | IC50 (KB [9]) [nM] | IC50 (R2 [11]) [nM] | IC50 (KB [12]) [nM] | IC50 (R2 [13]) [nM]
5 | 80 | Active | 95 | 70 | 20 | Active | – | Nc1nc2[nH]c(CCCc3ccc(C(=O)N[C@@H](CCC(=O)O)C(=O)O)s3)cc2c(=O)[nH]1 | inactive | inactive | Active | > 1000 | – | – | –
6 | – | Active | – | – | – | Active | – | Nc1nc2[nH]c(CCCc3ccc(C(=O)NCCCC(=O)O)s3)cc2c(=O)[nH]1 | – | – | – | > 1000 | > 1000 | > 1000 | > 1000
7 | 25 | Active | 70 | 30 | – | Active | 2900 | CCC[C@H](NC(=O)c1ccc(CCCc2cc3c(=O)[nH]c(N)nc3[nH]2)s1)C(=O)O | – | – | – | > 1000 | > 1000 | > 1000 | > 1000
8 | 10 | Active | 75 | 30 | – | Active | 1600 | Nc1nc2[nH]c(CCCc3ccc(C(=O)N[C@@H](CCCC(=O)O)C(=O)O)s3)cc2c(=O)[nH]1 | inactive | inactive | Active | > 1000 | > 1000 | 9 | > 1000
